For the test, the system named is E. coli BW25113 ΔtolC growth inhibition, OD615. As to the kind of experiment: E. coli ΔtolC antibacterial growth inhibition – strain BW25113 ΔtolC::kan, dose response (AID 617). In a few lines:
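Test system: E. coli BW25113 ΔtolC::kan bacteria / Buffer or medium: kanamycin-containing LB broth, 50 µg/mL / Compound: serial dilution series of compound / Incubation: bacterial growth with compound for 20 h, 37 °C / Measured by: OD615 / Read-out basis: growth-inhibition IC50 from four-parameter logistic curve, bounds set to 0% and 100%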
As a reminder, the IC50 is the midpoint of a concentration-inhibition curve. As for `CC(O)c1c(OCc2ccccc2)ncnc1OCc1ccccc1` (stereo not drawn), the IC50 is 10.7 µM.

Consider `COc1ccc2nc3c(cc2c1)c(NC(=O)c1cccs1)nn3CC(C)C`, for which the IC50 was 9.28 µM.

Regarding `O=C(Nc1scc(-c2cccs2)c1C(=O)O)c1cccs1`, the 50% inhibitory concentration (IC50) was 10.5 µM.

Consider `O=C1CCCc2nc3nc4ccccc4n3cc21`, for which the half-inhibitory concentration (IC50) was 17 µM.

Take `CCCc1cc(C(=O)Cc2ccc(C(=O)OCC)o2)c(O)cc1O`: the IC50 was 18.6 µM.

On to `O=C(Nc1nc(SCc2ccc(F)cc2)ns1)c1ccco1`, for which the half-maximal inhibitory concentration (IC50) is 4.2 µM.

With `Cc1nnc(NC(=O)c2ccc(S(=O)(=O)N(C)Cc3ccccc3)cc2)o1`, the IC50 is 3.87 µM.

On to `COc1c(C)cc(Br)cc1C(=O)Nc1cccc(NC(=O)c2ccco2)c1`, for which the IC50 is 7.48 µM.

Regarding `COc1ccccc1-c1nnc(NC(=O)c2ccc(S(=O)(=O)N(C)C)cc2)o1`, the IC50 is 3.77 µM.

Take `[O-][N+]1=c2ccc(Nc3ccccc3)cc2=NC12CCCCC2`: the concentration for half-maximal inhibition (IC50) was 15.3 µM.

Turning to `CCOC(=O)c1nnn(-c2nonc2-n2cccc2)c1CN1CCC(C)CC1`, the half-inhibitory concentration (IC50) is 23.4 µM.

As to `CN(C1CCCCC1)S(=O)(=O)c1ccc(NC(=O)c2ccc(Br)o2)cc1`, the IC50 was 10.6 µM.

For `COc1ccc(NC(=O)c2cc(-c3cc(C)cc(C)c3O)n[nH]2)cc1Cl`, the half-maximal inhibitory concentration (IC50) is 1.95 µM.

Take `CC1CN(S(=O)(=O)c2ccc(C(=O)Nc3nnc(-c4ccc5c(c4)CCCC5)o3)cc2)CC(C)O1` (stereo not drawn): the IC50 was 0.77 µM.

For `COc1cccc(-c2csc(N3CCN(C(=O)C4CCCCC4)CC3)n2)c1`, the IC50 was 16.8 µM.

Regarding `Fc1ccc(CNc2nc(-c3ccco3)cc(C(F)(F)F)n2)cc1`, the IC50 was 13.9 µM.

In the case of `COc1ccc(-c2noc(CCC(=O)N(C)c3cccc(C)c3)n2)cc1`, the IC50 is 22.7 µM.

On to `O=C(Nc1ccccc1)Nc1ccc(S(=O)(=O)N2CCCCC2)cc1`, for which the half-maximal inhibitory concentration (IC50) is 10.3 µM.

On to `COc1cccc2sc(Nc3nc(-c4ccccn4)cs3)nc12`, for which the IC50 was 1.79 µM.

In the case of `O=C(Nc1ccc(C(F)(F)F)cc1Cl)c1ccc(Cn2cc(Br)cn2)o1`, the IC50 is 9.95 µM.

Turning to `Cc1cccc(Nc2nc(-c3ccccn3)cs2)n1`, the concentration for half-maximal inhibition (IC50) is 0.68 µM.

With `O=C(Nc1nnc(-c2ccccc2Cl)o1)c1ccc(S(=O)(=O)N2CCCCCC2)cc1`, the IC50 is 0.16 µM.

Turning to `O=C(CS(=O)(=O)c1ccccc1)Nc1nc(-c2ccccc2)cs1`, the IC50 is 8.07 µM.

For `Cc1cc(N2CCN(c3ccccc3)CC2)nc(-n2nc(C)cc2C)n1`, the half-maximal inhibitory concentration (IC50) is 7.6 µM.

For `O=C(Cc1ccccc1F)Nc1nc(-c2cccs2)cs1`, the IC50 is 6.95 µM.

Consider `Cc1ccc(S(=O)(=O)N(Cc2ccc(F)cc2)Cc2ccco2)cc1`, for which the IC50 was 7.01 µM.

As to `Cc1ccc(-c2nnc(N3CCN(c4ccccn4)CC3)c3ccccc23)cc1`, the IC50 was 4.28 µM.

Regarding `O/N=C(\c1ccc(Cl)cc1)c1cc2ccccc2o1`, the IC50 is 5.7 µM.

With `CCOC(=O)c1cc2cc(-c3c(C(=O)OCC)oc4cc(O)cc(O)c4c3=O)ccc2o1`, the half-maximal inhibitory concentration (IC50) was 7.59 µM.

As to `CC1CCc2cc(F)ccc2N1C(=O)c1cc2nc(-c3ccco3)cc(C(F)(F)F)n2n1` (stereo not drawn), the concentration for half-maximal inhibition (IC50) is 11.2 µM.

As to `CCN(CCCNC(=O)c1[nH]c(C)c(C(C)=O)c1C)c1cccc(C)c1`, the IC50 was 8.23 µM.

Regarding `CCOC(=O)c1cnc(-n2nc(C)cc2C)nc1Nc1ccc(N(C)C)cc1`, the IC50 is 13.7 µM.

Take `CCCCN(C)S(=O)(=O)c1ccc(C(=O)Nc2nnc(CSC)o2)cc1`: the half-maximal inhibitory concentration (IC50) was 0.86 µM.

Turning to `O=C(Nc1ccc2c(c1)CCC2)C1COc2ccccc2O1` (stereo not drawn), the concentration for half-maximal inhibition (IC50) was 12.2 µM.

`CCOC(=O)c1c(-c2ccc(OC)cc2)oc2ccc(OC(=O)N(C)C)cc12`: the IC50 was 12.9 µM.

`CCOC(=O)N1CCC(c2cc(=O)n3[nH]c(C)c(-c4ccc(F)cc4)c3n2)CC1`: the IC50 was 1.68 µM.

`N#C/C(=C\C1CC=CCC1)c1nc2ccccc2[nH]1` (stereo not drawn): the IC50 was 36.9 µM.

`CCOC(=O)c1c(-c2cccs2)csc1NC(=O)CN1CC(C)OC(C)C1` (stereo not drawn): the IC50 is 24.8 µM.

In the case of `O=c1[nH]c2ccc(S(=O)(=O)N3CCN(c4ccccc4F)CC3)cc2s1`, the half-maximal inhibitory concentration (IC50) was 57 µM.

In the case of `Cc1ccc(C(=O)N2CCN(c3cccc(Cl)c3)CC2)cc1C`, the IC50 is 10.4 µM.

For the compound `c1ccc(-c2nc(CSc3nnc(-c4cccs4)o3)cs2)cc1`, the IC50 is 10.1 µM.

For the compound `Cc1ccc2cc(CN(Cc3ccc(F)cc3)Cc3nnnn3C3CCCC3)c(=O)[nH]c2c1`, the IC50 is 12.8 µM.

In the case of `Cc1c(CCC(=O)O)c(=O)oc2cc3occ(-c4ccc(F)cc4)c3cc12`, the half-maximal inhibitory concentration (IC50) was 5.48 µM.

Take `CCOC(=O)c1cc2oc(C)cc2n1CC(=O)OC1CCCCC1`: the half-inhibitory concentration (IC50) is 17.6 µM.

As for `O=C(c1ccc(COc2ccc3c(c2)CCC3)o1)N1CCN(c2ccccc2)CC1`, the IC50 is 10.7 µM.

`O=C(Nc1nc(-c2ccccc2)cs1)c1cccs1`: the half-maximal inhibitory concentration (IC50) was 5.9 µM.

For `CCOC(=O)N1CCN(c2nc(-c3ccc(F)cc3)cs2)CC1`, the IC50 is 32.4 µM.

Consider `CCCCn1c(NC(=O)c2ccccc2)c(C#N)c2nc3ccccc3nc21`, for which the IC50 was 2.79 µM.

`CCOc1cc(S(=O)(=O)n2cc(-c3ccc(F)cc3)c(N)n2)cc(OCC)c1OCC`: the IC50 is 21 µM.

`CCn1c(C(=O)N2CCC(C(=O)NCCCSC3CCCCC3)CC2)cc2sccc21`: the concentration for half-maximal inhibition (IC50) is 6.22 µM.

On to `N#Cc1nc(COc2ccc(Cl)cc2)oc1N1CCCCCC1`, for which the IC50 is 8.68 µM.

Turning to `COc1ccc(-c2nnc(SCc3cc(C)cc(C)c3)o2)cc1`, the IC50 was 6.77 µM.

For the compound `Cc1ccc2nc(NC(=O)CNS(=O)(=O)c3ccc(Br)s3)sc2c1`, the half-inhibitory concentration (IC50) was 47.7 µM.

For the compound `Fc1ccc(Br)cc1C1C=C(c2ccc(Br)s2)Nc2ncnn21` (stereo not drawn), the IC50 was 5.22 µM.

For `O=C(Nc1cnn(Cc2ccc(Cl)cc2Cl)c1)c1noc2c1CCCC2`, the IC50 was 8.39 µM.

On to `Cc1nn(-c2ccc(F)cc2)c2sc(C(=O)N3CCCCCC3)cc12`, for which the 50% inhibitory concentration (IC50) was 20.2 µM.

`N#CCSc1nc2c(c(C3CC=CCC3)c1C#N)CCC2` (stereo not drawn): the IC50 was 12.9 µM.

On to `CCn1c(=O)c2cc(C(=O)N3CCN(C(=O)c4ccco4)CC3)sc2c2ccccc21`, for which the 50% inhibitory concentration (IC50) was 6.29 µM.

For `CC1(C)C(=O)OC(c2cc(Br)ccc2O)C(C)(C)C1=O` (stereo not drawn), the IC50 is 15.4 µM.

Take `Clc1ccc(COC(Cn2ccnc2)c2ccc(Cl)cc2Cl)c(Cl)c1` (stereo not drawn): the IC50 is 3.22 µM.

On to `CNc1ccc(C(O)(C(F)(F)F)C(F)(F)F)cc1C(O)(C(F)(F)F)C(F)(F)F`, for which the IC50 was 6.95 µM.

For the compound `CC(C)N(Cc1nc(-c2ccccc2)no1)C(=O)c1ccc(Cl)cc1`, the IC50 is 19.5 µM.

Take `COC(=O)c1ccc(/C(O)=C(\C#N)c2nc3ccccc3s2)cc1`: the 50% inhibitory concentration (IC50) is 2.51 µM.

Turning to `COc1cc2c(C#N)c(N3CCc4ccccc4C3)nc(N)c2c(N)n1`, the IC50 was 23.5 µM.

For the compound `Oc1ccccc1-c1cc(-c2ccc3c(c2)OCCO3)n[nH]1`, the half-inhibitory concentration (IC50) is 8.15 µM.

On to `N#Cc1nc(Cc2cccc3ccccc23)oc1NCc1ccc(F)cc1`, for which the 50% inhibitory concentration (IC50) is 11.7 µM.

Take `O=C(CCCOc1ccc(Cl)cc1Cl)N1CCN(c2ccccn2)CC1`: the concentration for half-maximal inhibition (IC50) is 6.04 µM.

As to `N#CC1=C(N)SC(N)=C(C#N)C1CCC1CCCCC1`, the 50% inhibitory concentration (IC50) was 3.65 µM.

On to `O=C(CCC1CCCC1)c1c(O)c2ccccc2oc1=O`, for which the half-inhibitory concentration (IC50) is 0.96 µM.

On to `CCCCCOC(=O)c1ccc(NC(=O)c2ccco2)cc1`, for which the IC50 is 6.52 µM.

On to `Cc1cc2n(n1)C(c1ccc3c(c1)OCO3)Nc1c(C)cccc1-2` (stereo not drawn), for which the IC50 is 29.6 µM.

Regarding `CCOc1ccc(C(=O)C2CCN(CC(=O)Nc3ccccc3N3CCOCC3)CC2)cc1`, the IC50 is 15.6 µM.

For `Cc1noc(C)c1S(=O)(=O)N(CCc1ccccc1)Cc1ccccc1`, the half-inhibitory concentration (IC50) is 16.6 µM.

As to `Cc1cccc(N2CCN(C(=O)c3ccc(NS(=O)(=O)c4c(C)noc4C)cc3)CC2)c1C`, the IC50 is 16.2 µM.

For `CCSC(C)CC1C/C(=N/O)c2c(CC)noc2C1` (stereo not drawn), the IC50 is 20.7 µM.

On to `CN(C)[C@@H]1C(=O)C(C(N)=O)=C(O)[C@@]2(O)C(=O)C3=C(O)c4c(O)ccc(Cl)c4[C@@H](O)[C@H]3C[C@@H]12`, for which the IC50 is under 0.2 µM.

In the case of `COc1cccc(-c2nnc(NC(=O)c3ccc(S(=O)(=O)N4CCOCC4)cc3)o2)c1`, the IC50 was 0.99 µM.

Take `Oc1c(CN2CCCCC2)cc(Br)c2cccnc12`: the IC50 was 4.8 µM.

`O=C(Nc1ccc(Br)c(Cl)c1)c1ccco1`: the IC50 was 8.74 µM.

`O=C1C2=C(Nc3ccccc3SC2c2ccco2)c2ccccc21` (stereo not drawn): the IC50 was under 0.2 µM.

`CCc1ccc2[nH]c(=O)c(C(c3nnnn3CCOC)N3CCN(c4ccc(F)cc4)CC3)cc2c1` (stereo not drawn): the half-maximal inhibitory concentration (IC50) was 35.7 µM.

On to `CC1=C(C(=O)OC(C)C)C(c2c[nH]c3ccccc23)n2ncnc2N1` (stereo not drawn), for which the IC50 was 6.11 µM.

Regarding `COc1ccc(Cl)cc1N(C)C(=O)CCc1nc(-c2ccc(C)cc2)no1`, the half-maximal inhibitory concentration (IC50) is 15.2 µM.

`CCc1cc2cc(C(=O)N3CCN(Cc4ccccc4)CC3)sc2s1`: the 50% inhibitory concentration (IC50) was 10.3 µM.

Turning to `CC1CC(N(C(=O)c2ccco2)c2ccccc2)c2ccccc2N1` (stereo not drawn), the 50% inhibitory concentration (IC50) is 13.4 µM.

For `c1ccc(CN2CCN(c3nc(-c4ccccc4)nc(-n4ccnc4)n3)CC2)cc1`, the concentration for half-maximal inhibition (IC50) was 6.13 µM.

For `Cc1ccc(Nc2nc(CSc3nnnn3-c3ccccc3)cs2)cc1`, the IC50 is 11.5 µM.

As to `O=C(CC(=O)c1cc(Cl)ccc1O)c1ccccc1`, the IC50 was 8.34 µM.

In the case of `C=CCc1c(C)nc(SCc2nc3ccccc3c(=O)[nH]2)[nH]c1=O`, the 50% inhibitory concentration (IC50) was 6.54 µM.

In the case of `Cc1ccc2ccc(S(=O)(=O)n3nc(C)cc3C)cc2c1`, the IC50 was 14.5 µM.

For the compound `Cc1nn(-c2ccccc2)c(Cl)c1C(=O)Nc1nnc(C2CCCC2)s1`, the half-maximal inhibitory concentration (IC50) was 8.48 µM.

Consider `O=S(=O)(Nc1nc2ccccc2s1)c1ccc(Br)s1`, for which the IC50 is 3.88 µM.

Turning to `O=C(CSc1nnc(Cc2ccccc2)n1Cc1ccco1)NC12CC3CC(CC(C3)C1)C2`, the IC50 is 61.8 µM.

As for `CCNc1nc(NC(C)C)nc(N(C#N)Cc2ccccc2)n1`, the 50% inhibitory concentration (IC50) is 18.1 µM.

Take `COc1ccccc1-c1cc(C(=O)N2CCN(c3ccccc3OC)CC2)no1`: the IC50 was 17.9 µM.

Turning to `Cn1ncc(C#N)c1/N=C/N(Cc1ccccc1)Cc1ccccc1`, the IC50 was 7.5 µM.

As for `Cc1csc(NC(=O)c2cccc(Cn3nc(C)c(Br)c3C)c2)n1`, the IC50 was 10.3 µM.

For the compound `COc1ccccc1N1CCN(C(=O)COc2ccc(C)cc2Br)CC1`, the IC50 is 25.9 µM.

These data come from PubChem BioAssay AID617 (SRMLSC, 2007).
